ChEMBL document CHEMBL4308829, “Design and Synthesis of Novel Positive Allosteric Modulators of α7 Nicotinic Acetylcholine Receptors with the Ability To Rescue Auditory Gating Deficit in Mice” (J Med Chem, 2018)
Active and inactive are the calls of the source. The rule behind the calls is not given here.

Key:
[1] = target: T1, Neuronal acetylcholine receptor subunit alpha-7 (Homo sapiens, UniProt P36544); test: (§1) Positive allosteric modulation of human alpha7 nAChR expressed in Xenopus laevis oocytes assessed as increase in acetylcholine-induced channel current at 10 uM at -90 mV holding potential preincubated for 2 mins followed by co-application with acetylcholine for 10 secs by two-electrode voltage clamp method relative to control; format: cell-based
T1 sequence (P36544 whole entry): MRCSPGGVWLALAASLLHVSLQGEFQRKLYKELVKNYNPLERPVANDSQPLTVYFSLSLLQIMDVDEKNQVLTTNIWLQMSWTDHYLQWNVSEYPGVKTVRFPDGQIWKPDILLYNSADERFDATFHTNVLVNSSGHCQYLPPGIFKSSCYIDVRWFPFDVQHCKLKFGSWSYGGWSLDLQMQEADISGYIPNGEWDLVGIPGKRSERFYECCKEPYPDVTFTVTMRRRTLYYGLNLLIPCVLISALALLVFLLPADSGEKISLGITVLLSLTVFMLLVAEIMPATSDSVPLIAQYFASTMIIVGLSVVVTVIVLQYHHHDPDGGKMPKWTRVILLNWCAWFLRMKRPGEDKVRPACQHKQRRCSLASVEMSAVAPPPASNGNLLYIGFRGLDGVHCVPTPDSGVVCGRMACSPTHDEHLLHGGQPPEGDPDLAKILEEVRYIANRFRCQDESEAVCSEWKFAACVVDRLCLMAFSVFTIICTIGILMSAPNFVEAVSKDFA

[2] = target: T1, Neuronal acetylcholine receptor subunit alpha-7; test: as §1, with “current by measuring maximum efficacy of acetylcholine” for “current”, “(reference value: 109 +/- 2%)” for “relative to control”; format: cell-based
[3] = target: Neuronal acetylcholine receptor; alpha3/beta4 (Rattus norvegicus) (UniProt P04757+P12392); test: Positive allosteric modulation of rat alpha3beta4 nAChR expressed in Xenopus laevis oocytes assessed as increase in acetylcholine-induced channel current at 10 uM at -90 mV holding potential by two-electrode voltage clamp method; format: cell-based
In short: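 Rat α3β4 or α4β2 subunit cRNAs (~2 ng total, 1:1) injected into oocytes, which were kept at 16 °C in ND96. Two-electrode voltage clamp at -90 mV, 24-72 h post-injection, in Ringer's containing atropine at room temperature.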

[4] = target: T1, Neuronal acetylcholine receptor subunit alpha-7; test: Induction of desensitization of human alpha7 nAChR expressed in Xenopus laevis oocytes assessed as acetylcholine-induced channel desensitization time constant at 10 uM at -90 mV holding potential by two-electrode voltage clamp method (reference value: 5.56 +/- 1.27); format: cell-based
[5] = target: Glutamate NMDA receptor; Grin1/Grin2b (Rattus norvegicus) (UniProt P35439+Q00960); test: Positive allosteric modulation of rat GluN1/GluN2B receptor expressed in Xenopus laevis oocytes assessed as increase in glycine/glutamate-induced channel current 10 uM by two-electrode voltage clamp method; format: cell-based
[6] = Apparent clearance in rat at 60 mg/kg, po by LC-MS/MS analysis; format: ADME, organism-based; settings: in vivo
In short: (§2)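 Rat plasma stored at -20 °C, spiked with internal standard, protein-precipitated with methanol, centrifuged and filtered before LC-MS/MS. C18 column at 40 °C, acetonitrile/0.1% formic acid (80:20) isocratic at 0.5 mL/min. Positive ESI with MRM m/z 400.0->129.9. Parameters taken per rat by non-compartmental analysis, n = 3.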

[7] = target: Voltage-gated inwardly rectifying potassium channel KCNH2 (Homo sapiens, UniProt Q12809); test: Inhibition of human ERG expressed in HEK293 cells up to 30 uM at -80 mV holding potential by whole-cell patch clamp assay; format: cell-based
Chain of Voltage-gated inwardly rectifying potassium channel KCNH2 (Q12809 whole entry, the tested form may be a part): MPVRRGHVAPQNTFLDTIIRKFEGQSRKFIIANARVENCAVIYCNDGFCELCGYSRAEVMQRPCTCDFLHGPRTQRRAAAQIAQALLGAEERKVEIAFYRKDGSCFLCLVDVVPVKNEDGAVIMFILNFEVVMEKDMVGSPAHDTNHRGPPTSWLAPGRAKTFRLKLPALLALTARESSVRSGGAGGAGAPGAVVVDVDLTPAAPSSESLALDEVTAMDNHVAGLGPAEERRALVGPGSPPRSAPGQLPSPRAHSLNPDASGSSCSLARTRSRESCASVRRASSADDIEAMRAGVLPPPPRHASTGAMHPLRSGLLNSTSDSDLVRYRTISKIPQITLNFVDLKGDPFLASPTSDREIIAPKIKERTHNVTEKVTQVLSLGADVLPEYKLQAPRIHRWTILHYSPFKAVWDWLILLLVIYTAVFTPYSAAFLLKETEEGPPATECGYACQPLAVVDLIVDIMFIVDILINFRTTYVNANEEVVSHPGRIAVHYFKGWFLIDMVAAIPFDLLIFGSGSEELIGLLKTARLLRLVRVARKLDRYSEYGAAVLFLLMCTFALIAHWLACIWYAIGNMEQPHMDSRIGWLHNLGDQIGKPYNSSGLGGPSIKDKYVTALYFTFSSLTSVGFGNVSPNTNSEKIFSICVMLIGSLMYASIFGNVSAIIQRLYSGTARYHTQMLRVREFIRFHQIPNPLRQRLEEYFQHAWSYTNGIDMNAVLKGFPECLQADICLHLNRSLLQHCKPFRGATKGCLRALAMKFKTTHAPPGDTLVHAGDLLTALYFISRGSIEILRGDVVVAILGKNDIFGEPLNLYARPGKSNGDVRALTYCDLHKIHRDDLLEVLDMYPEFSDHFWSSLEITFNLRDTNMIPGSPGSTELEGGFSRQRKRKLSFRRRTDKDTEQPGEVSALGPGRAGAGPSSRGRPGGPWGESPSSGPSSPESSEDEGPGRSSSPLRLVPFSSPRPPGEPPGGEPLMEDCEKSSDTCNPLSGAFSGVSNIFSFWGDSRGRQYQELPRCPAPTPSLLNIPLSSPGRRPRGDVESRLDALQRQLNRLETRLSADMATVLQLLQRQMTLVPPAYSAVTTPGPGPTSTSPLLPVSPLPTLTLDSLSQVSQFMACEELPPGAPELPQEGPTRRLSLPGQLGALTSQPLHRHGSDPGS
In short: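 HEK293 cells stably expressing hERG, whole-cell clamp at room temperature. Holding -80 mV, step to +20 mV for 2 s, then -40 mV for 1.6 s, repeated every 10 s. Compound perfused at 1-30 µM, with 100 nM cisapride as reference. Peak -40 mV tail currents normalized to control, n = 4.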

[8] = Cmax in rat at 3 mg/kg, iv by LC-MS/MS analysis; format: ADME, organism-based; design: dose 3 mg/kg, route intravenous; settings: in vivo; in short: as §2
[9] = MRT in rat at 3 mg/kg, iv by LC-MS/MS analysis; format: ADME, organism-based; settings: in vivo; in short: as §2
[10] = Clearance in rat at 3 mg/kg, iv by LC-MS/MS analysis; format: ADME, organism-based; settings: in vivo; in short: as §2
[11] = Half life in rat at 60 mg/kg, po by LC-MS/MS analysis; format: ADME, organism-based; settings: in vivo; in short: as §2
[12] = Apparent volume of distribution during terminal phase in rat at 60 mg/kg, po by LC-MS/MS analysis; format: ADME, organism-based; settings: in vivo; in short: as §2
[13] = Oral bioavailability in rat at 60 mg/kg by LC-MS/MS analysis; format: ADME, organism-based; settings: in vivo; in short: as §2
[14] = Plasma concentration in C57BL/6J mouse at 1 mg/kg, ip after 0.5 hrs by LC-MS/MS analysis; format: ADME, organism-based
In short: (§3)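 C57BL/6J mice given 1 mg/kg i.p. from a 0.4 mg/mL solution in 10% DMSO/50% PEG400/40% SBECD. Plasma and brain taken at 0.5, 2 and 8 h. Samples mixed with internal standard in methanol/acetonitrile (1:1), centrifuged and diluted 10x in methanol:water with 0.1% FA, then measured by HPLC-MS-MS. n = 3; ratio is brain over plasma concentration.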

[15] = Drug uptake in C57BL/6J mouse brain at 1 mg/kg, ip after 8 hrs by LC-MS/MS analysis; format: ADME, organism-based; settings: read-out: Drug uptake; in short: as §3
Mus musculus = test: Anti-schizophrenic activity in C57BL/6J mouse assessed as protection against MK-801-induced auditory gating deficit by measuring prepulse inhibition impairment at 1 mg/kg, ip at 8 to 16 dB prepulse intensity pretreated for 30 mins starting from 30 mins post alpha7 nAChR antagonist MLA treatment followed by MK-801 treatment and measured after 30 mins (reference value: 8.7%); format: functional; design: scale not given: the % may be the effect or the level left
In short: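 Mice given MLA 3 mg/kg i.p. 30 min before, then compound 1 mg/kg i.p. 60 min before test and MK-801 0.1 mg/kg i.p. 30 min before test. PPI measured at prepulses 8-16 dB above 68 dB background. %PPI = (1 − prepulse-pulse/pulse-only)×100, one-way ANOVA.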

Cc1cccc(Cl)c1-n1cnc2nc(SCc3ccccc3)sc2c1=O
%max [1]: 1630%
Emax [2]: 1540%
Activity [3]: inactive
Activity [4]: 6.54
Activity [5]: inactive
CL/F [6]: 1 mL/min/kg
inhibition (INH) [7]: Not Active
Cmax [8]: 700 ng/mL
MRT [9]: 7 h
clearance [10]: 5 mL/h/kg
half-life [11]: 444 min
Vd/F [12]: 0.6 L/kg
bioavailability [13]: 8%
concentration at 0.5 h [14]: 34.3 ng/mL
concentration at 8 h [15]: 3.7 ng/g
Activity (Mus musculus): 14%
